Converted amounts (≈) assume the structure as drawn.
How the values were obtained:
Hepatitis C virus [1] = assay: Antiviral activity against HCV genotype 1a H77 infected in human HuH7 replicon cells assessed as inhibition of viral replication after 3 days by luciferase reporter gene assay; format: functional, organism-based, Hepacivirus hominis; settings: subtype 1a H77, Huh-7, 72 h
In short: (§1)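 Stable subgenomic replicon cell lines (genotype 1a-H77 or 1b-Con1) carrying a luciferase reporter; compounds added in DMEM with 5% FBS, cells incubated 3 days with or without compound, then lysed and luciferase activity read; EC50 from nonlinear regression fit to 4-parameter logistic equation.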

Hepatitis C virus [2] = assay: Antiviral activity against HCV genotype 1b Con1 infected in human HuH7 replicon cells assessed as inhibition of viral replication after 3 days by luciferase reporter gene assay; format: functional, organism-based, Hepacivirus hominis; settings: subtype 1b Con1, Huh-7, 72 h; in short: as §1
[3] = Prodrug conversion in Beagle dog liver assessed as nucleotide triphosphate level at 5 mg/kg, po administered as single dose measured after 4 hrs by LC-MS/MS analysis; format: ADME, organism-based, Canis lupus familiaris; settings: in vivo
[4] = Prodrug conversion in Beagle dog liver assessed as nucleotide triphosphate level at 5 mg/kg, po co-dosed with 5 mg/kg sofosbuvir measured after 4 hrs by LC-MS/MS analysis; format: ADME, organism-based, Canis lupus familiaris; settings: in vivo
In short: (§2)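 Beagle dogs (3 per time point) given single oral prodrug 5 mg/kg in EtOH:PEG-400:Phosal 53 MCT (10:30:60, w/w), cassette-dosed with sofosbuvir 5 mg/kg as internal standard; liver biopsies at 4 or 24 h, flash frozen, triphosphate measured by LC-MS/MS.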

[5] = Prodrug conversion in Beagle dog liver assessed as nucleotide triphosphate level at 5 mg/kg, po administered as single dose measured after 24 hrs by LC-MS/MS analysis; format: ADME, organism-based, Canis lupus familiaris; settings: in vivo
[6] = Prodrug conversion in Beagle dog liver assessed as nucleotide triphosphate level at 5 mg/kg, po co-dosed with 5 mg/kg sofosbuvir measured after 24 hrs by LC-MS/MS analysis; format: ADME, organism-based, Canis lupus familiaris; settings: in vivo; in short: as §2
[7] = Prodrug conversion in Beagle dog liver assessed as nucleotide triphosphate level at 5 mg/kg, po qd for 4 days and measured at 24 hrs post-last dose by LC-MS/MS analysis; format: ADME, organism-based, Canis lupus familiaris; settings: in vivo
[8] = Prodrug conversion in Beagle dog liver assessed as nucleotide triphosphate level at 1 mg/kg, po qd for 4 days co-dosed with 5 mg/kg sofosbuvir and measured at 24 hrs post-last dose by LC-MS/MS analysis; format: ADME, organism-based, Canis lupus familiaris; settings: in vivo
In short: (§3)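 Beagle dogs (3 per time point) dosed orally once daily for 4 days with prodrug (1 or 5 mg/kg) in EtOH:PEG-400:Phosal 53 MCT (10:30:60, w/w) together with sofosbuvir 5 mg/kg; liver biopsy 24 h after final dose, flash frozen, triphosphate by LC-MS/MS.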

[9] = Prodrug conversion in human primary hepatocytes assessed as nucleotide triphosphate level at 100 uM incubated for 4 hrs followed by compound wash-out for 20 hrs and measured following 4 hrs incubation period by LC-MS/MS analysis; format: ADME, cell-based, Hepatocyte
In short: (§4)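 Cryopreserved primary human hepatocytes plated ~55,000 viable cells/well on collagen, medium changed after 4–6 h to Williams E maintenance medium with Geltrex 0.35 mg/mL, overnight at 37 °C; prodrug 100 µM for 4 h, then washed; second plate held a further 20 h drug-free; cells washed with ice-cold HBSS, triphosphate measured by LC-MS/MS at 4 or 24 h.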

[10] = Prodrug conversion in human primary hepatocytes assessed as nucleotide triphosphate level at 100 uM incubated for 4 hrs and followed by compound washout for 20 hrs and measured following 24 hrs incubation period by LC-MS/MS analysis; format: ADME, cell-based, Hepatocyte; in short: as §4
Hepatitis C virus [11] = assay: Antiviral activity against HCV genotype 1b Con1 over expressing CES1 infected in human HuH7 replicon cells assessed as inhibition of viral replication after 3 days by luciferase reporter gene assay; format: functional, organism-based, Hepacivirus hominis; settings: subtype 1b Con1, Huh-7, 72 h
[12] = Distribution coefficient, logD of compound by HT-LCMS analysis; format: physicochemical; settings: octanol/water
[13] = Aqueous solubility of compound in pH 7.4 phosphate buffer; format: physicochemical
[14] = Stability in dog plasma assessed as parent compound remaining after 4 hrs; format: ADME, cell-free, Canis lupus familiaris; settings: read-out: Stability
In short: (§5)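 Prodrug incubated 4 h at 37 °C in dog or human plasma; result given as percent parent remaining.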

[15] = Stability in human plasma assessed as parent compound remaining after 4 hrs; format: ADME, cell-free; settings: read-out: Stability; in short: as §5
[16] = Unbound drug level in dog plasma; format: ADME, cell-free, Canis lupus familiaris
[17] = Unbound drug level in human plasma; format: ADME, cell-free
[18] = Intrinsic clearance in dog hepatocytes; format: ADME, cell-based, Canis lupus familiaris, Hepatocyte; settings: read-out: CLH (converted)
[19] = Intrinsic clearance in human hepatocytes; format: ADME, cell-based, Hepatocyte; settings: read-out: CLH (converted)
[20] = Prodrug conversion in Beagle dog liver assessed as increase in nucleotide triphosphate level at 5 mg/kg, po co-dosed with 5 mg/kg sofosbuvir measured after 24 hrs by LC-MS/MS analysis relative to sofosbuvir; format: ADME, organism-based, Canis lupus familiaris; settings: in vivo; in short: as §2
[21] = Prodrug conversion in human primary hepatocytes assessed as increase in nucleotide triphosphate level at 100 uM incubated for 4 hrs followed by compound wash-out for 20 hrs and measured following 4 hrs incubation period by LC-MS/MS analysis relative to sofosbuvir; format: ADME, cell-based, Hepatocyte
[22] = Prodrug conversion in Beagle dog liver assessed as increase in nucleotide triphosphate level at 5 mg/kg, po co-dosed with 5 mg/kg sofosbuvir measured after 4 hrs by LC-MS/MS analysis relative to sofosbuvir; format: ADME, organism-based, Canis lupus familiaris; settings: in vivo; in short: as §2
[23] = Prodrug conversion in Beagle dog liver assessed as nucleotide triphosphate level at 5 mg/kg, po qd for 4 days co-dosed with 5 mg/kg sofosbuvir and measured at 24 hrs post-last dose by LC-MS/MS analysis; format: ADME, organism-based, Canis lupus familiaris; settings: in vivo; in short: as §3

Compound | EC50 (Hepatitis C virus [1]) [nM] | EC50 (Hepatitis C virus [2]) [nM] | Drug metabolism [3] [µM] | Drug metabolism [4] [µM] | Drug metabolism [5] [µM] | Drug metabolism [6] [µM] | Drug metabolism [7] [µM] | Drug metabolism [9] [µM] | Drug metabolism [10] [µM] | EC50 (Hepatitis C virus [11]) [nM] | logD [12] | solubility [13] [µM] | remaining at 4 h [14] [%] | remaining at 4 h [15] [%] | fraction unbound [16] | fraction unbound [17] | CLint scaled [18] [mL/min/kg] | CLint scaled [19] [mL/min/kg] | fold change (FC) [21] | also measured
CCOC(=O)C(C)(C)N[P@](=O)(OC[C@H]1O[C@@H](n2ccc(=O)[nH]c2=O)[C@@](F)(Br)[C@@H]1O)Oc1ccccc1 | 259 | 434 | 43.3 | 7 | 42.7 | 6.64 | 8.18 | 3600 | 736 | 69 | 2.86 | 519 (≈ 308 µg/mL) | 100 | 98 | 0.317 | 0.473 | 123 | 132 | 30 to 40 | Drug metabolism [8]: 10.7 µM; fold change (FC) [20]: 5 to 6; fold change (FC) [22]: 5 to 6
CCOC(=O)C(C)(C)N[P@](=O)(OC[C@H]1O[C@@H](n2ccc(=O)[nH]c2=O)[C@](Cl)(Br)[C@@H]1O)Oc1ccccc1 | 644 | 952 | 8.83 | 15.03 | 2.1 | 5.44 | 2.89 | 2818 | 203 | 154 | 3.11 | > 200 | 86 | 100 | 0.133 | 0.24 | 200 | 268 | 30 to 40 | Drug metabolism [23]: 11.1 µM
